Measured values published in ChEMBL document CHEMBL4613327, “Sulfonamide Inhibitors of Human Carbonic Anhydrases Designed through a Three-Tails Approach: Improving Ligand/Isoform Matching and Selectivity of Action” (J Med Chem, 2020).

molecular target: Carbonic anhydrase 12 (Homo sapiens, UniProt O43570); test: Inhibition of human CA12 preincubated for 15 mins by stopped-flow CO2 hydration kinetic assay based Cheng-Prusoff equation analysis
Sequence (O43570 whole entry): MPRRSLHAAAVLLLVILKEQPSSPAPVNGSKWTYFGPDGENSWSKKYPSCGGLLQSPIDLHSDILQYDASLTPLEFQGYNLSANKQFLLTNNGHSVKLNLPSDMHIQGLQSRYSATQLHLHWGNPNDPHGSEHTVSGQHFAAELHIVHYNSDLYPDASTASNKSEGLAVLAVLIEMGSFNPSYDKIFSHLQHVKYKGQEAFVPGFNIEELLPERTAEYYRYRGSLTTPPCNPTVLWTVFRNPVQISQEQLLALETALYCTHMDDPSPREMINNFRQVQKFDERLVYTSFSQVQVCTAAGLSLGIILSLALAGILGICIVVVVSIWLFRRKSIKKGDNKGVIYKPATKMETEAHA

SMILES | Ki
CCCCCCN(CCCCCC)CC(=O)N(CCC(=O)O)CCc1ccc(S(N)(=O)=O)cc1 | 9.9 nM
NCCCN(CCc1ccccc1)CC(=O)N(CCc1ccc(S(N)(=O)=O)cc1)Cc1ccc(F)cc1 | 0.6 nM
N#CCCN(CCc1ccccc1)CC(=O)N(CCc1ccc(S(N)(=O)=O)cc1)Cc1ccc([N+](=O)[O-])cc1 | 89.5 nM
NCCCN(CCc1ccccc1)CC(=O)N(CCc1ccccc1)CCc1ccc(S(N)(=O)=O)cc1 | 83.7 nM
NS(=O)(=O)c1ccc(CCNCc2ccc(F)cc2)cc1 | 60.1 nM
CCN(CC)CCC(=O)N(CCc1ccc(S(N)(=O)=O)cc1)Cc1ccccc1 | 61.1 nM

species on record: Homo sapiens; test: Selectivity index, ratio of Ki for inhibition of human CA1 to Ki for inhibition of human CA12
In short: (§1)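 Ratio of Ki values. Each Ki came from stopped-flow CA-catalysed CO2 hydration with recombinant in-house hCA isoforms, phenol red 0.2 mM read at 557 nm, 20 mM Hepes pH 7.5, 20 mM Na2SO4, and CO2 1.7–17 mM. Inhibitor and enzyme were preincubated 15 min at room temperature. Initial rates, less the uncatalysed rate, were fit by nonlinear least squares with Cheng–Prusoff. Mean of ≥3 determinations.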

SMILES | Ratio Ki
CCCCCCN(CCCCCC)CC(=O)N(CCC(=O)O)CCc1ccc(S(N)(=O)=O)cc1 | 28.8
NCCCN(CCc1ccccc1)CC(=O)N(CCc1ccc(S(N)(=O)=O)cc1)Cc1ccc(F)cc1 | 752
N#CCCN(CCc1ccccc1)CC(=O)N(CCc1ccc(S(N)(=O)=O)cc1)Cc1ccc([N+](=O)[O-])cc1 | 4.6
NCCCN(CCc1ccccc1)CC(=O)N(CCc1ccccc1)CCc1ccc(S(N)(=O)=O)cc1 | 2.9
NS(=O)(=O)c1ccc(CCNCc2ccc(F)cc2)cc1 | 1.9
CCN(CC)CCC(=O)N(CCc1ccc(S(N)(=O)=O)cc1)Cc1ccccc1 | 3

molecular target: Carbonic anhydrase 2 (Homo sapiens, UniProt P00918); test: Inhibition of human CA2 preincubated for 15 mins by stopped-flow CO2 hydration kinetic assay based Cheng-Prusoff equation analysis

SMILES | Ki
CCCCCCN(CCCCCC)CC(=O)N(CCC(=O)O)CCc1ccc(S(N)(=O)=O)cc1 | 586 nM
NCCCN(CCc1ccccc1)CC(=O)N(CCc1ccc(S(N)(=O)=O)cc1)Cc1ccc(F)cc1 | 30.4 nM
N#CCCN(CCc1ccccc1)CC(=O)N(CCc1ccc(S(N)(=O)=O)cc1)Cc1ccc([N+](=O)[O-])cc1 | 264 nM
NCCCN(CCc1ccccc1)CC(=O)N(CCc1ccccc1)CCc1ccc(S(N)(=O)=O)cc1 | 367 nM
NS(=O)(=O)c1ccc(CCNCc2ccc(F)cc2)cc1 | 78.5 nM
CCN(CC)CCC(=O)N(CCc1ccc(S(N)(=O)=O)cc1)Cc1ccccc1 | 8.9 nM

species on record: Homo sapiens; test: Selectivity index, ratio of Ki for inhibition of human CA2 to Ki for inhibition of human CA12; in short: as §1

SMILES | Ratio Ki
CCCCCCN(CCCCCC)CC(=O)N(CCC(=O)O)CCc1ccc(S(N)(=O)=O)cc1 | 59.2
NCCCN(CCc1ccccc1)CC(=O)N(CCc1ccc(S(N)(=O)=O)cc1)Cc1ccc(F)cc1 | 50.7
N#CCCN(CCc1ccccc1)CC(=O)N(CCc1ccc(S(N)(=O)=O)cc1)Cc1ccc([N+](=O)[O-])cc1 | 3
NCCCN(CCc1ccccc1)CC(=O)N(CCc1ccccc1)CCc1ccc(S(N)(=O)=O)cc1 | 4.4
NS(=O)(=O)c1ccc(CCNCc2ccc(F)cc2)cc1 | 1.3
CCN(CC)CCC(=O)N(CCc1ccc(S(N)(=O)=O)cc1)Cc1ccccc1 | 0.1

species on record: Homo sapiens; test: Selectivity index, ratio of Ki for inhibition of human CA2 to Ki for inhibition of human CA4; in short: as §1

SMILES | Ratio Ki
CCCCCCN(CCCCCC)CC(=O)N(CCC(=O)O)CCc1ccc(S(N)(=O)=O)cc1 | 12.8
NCCCN(CCc1ccccc1)CC(=O)N(CCc1ccc(S(N)(=O)=O)cc1)Cc1ccc(F)cc1 | 0.08
N#CCCN(CCc1ccccc1)CC(=O)N(CCc1ccc(S(N)(=O)=O)cc1)Cc1ccc([N+](=O)[O-])cc1 | 0.1
NCCCN(CCc1ccccc1)CC(=O)N(CCc1ccccc1)CCc1ccc(S(N)(=O)=O)cc1 | 0.2
NS(=O)(=O)c1ccc(CCNCc2ccc(F)cc2)cc1 | 0.06
CCN(CC)CCC(=O)N(CCc1ccc(S(N)(=O)=O)cc1)Cc1ccccc1 | 0.002

molecular target: Carbonic anhydrase 4 (Homo sapiens, UniProt P22748); test: Inhibition of human CA4 preincubated for 15 mins by stopped-flow CO2 hydration kinetic assay based Cheng-Prusoff equation analysis
Sequence (P22748 whole entry): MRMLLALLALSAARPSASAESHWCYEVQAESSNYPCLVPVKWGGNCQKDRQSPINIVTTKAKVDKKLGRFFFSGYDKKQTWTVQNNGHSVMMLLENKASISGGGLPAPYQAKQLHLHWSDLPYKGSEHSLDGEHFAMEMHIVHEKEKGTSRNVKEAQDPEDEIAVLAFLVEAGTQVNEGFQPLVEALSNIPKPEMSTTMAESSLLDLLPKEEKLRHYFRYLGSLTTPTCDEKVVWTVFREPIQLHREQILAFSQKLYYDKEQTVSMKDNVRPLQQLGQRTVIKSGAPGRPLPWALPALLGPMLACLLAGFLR

SMILES | Ki
CCCCCCN(CCCCCC)CC(=O)N(CCC(=O)O)CCc1ccc(S(N)(=O)=O)cc1 | 45.8 nM
NCCCN(CCc1ccccc1)CC(=O)N(CCc1ccc(S(N)(=O)=O)cc1)Cc1ccc(F)cc1 | 365 nM
N#CCCN(CCc1ccccc1)CC(=O)N(CCc1ccc(S(N)(=O)=O)cc1)Cc1ccc([N+](=O)[O-])cc1 | 2420 nM
NCCCN(CCc1ccccc1)CC(=O)N(CCc1ccccc1)CCc1ccc(S(N)(=O)=O)cc1 | 2150 nM
NS(=O)(=O)c1ccc(CCNCc2ccc(F)cc2)cc1 | 1200 nM
CCN(CC)CCC(=O)N(CCc1ccc(S(N)(=O)=O)cc1)Cc1ccccc1 | 3930 nM

species on record: Homo sapiens; test: Selectivity index, ratio of Ki for inhibition of human CA4 to Ki for inhibition of human CA12; in short: as §1

SMILES | Ratio Ki
CCCCCCN(CCCCCC)CC(=O)N(CCC(=O)O)CCc1ccc(S(N)(=O)=O)cc1 | 4.6
NCCCN(CCc1ccccc1)CC(=O)N(CCc1ccc(S(N)(=O)=O)cc1)Cc1ccc(F)cc1 | 609
N#CCCN(CCc1ccccc1)CC(=O)N(CCc1ccc(S(N)(=O)=O)cc1)Cc1ccc([N+](=O)[O-])cc1 | 27.1
NCCCN(CCc1ccccc1)CC(=O)N(CCc1ccccc1)CCc1ccc(S(N)(=O)=O)cc1 | 25.7
NS(=O)(=O)c1ccc(CCNCc2ccc(F)cc2)cc1 | 19.9
CCN(CC)CCC(=O)N(CCc1ccc(S(N)(=O)=O)cc1)Cc1ccccc1 | 64.3

species on record: Homo sapiens; test: Selectivity index, ratio of Ki for inhibition of human CA1 to Ki for inhibition of human CA2; in short: as §1

SMILES | Ratio Ki
CCCCCCN(CCCCCC)CC(=O)N(CCC(=O)O)CCc1ccc(S(N)(=O)=O)cc1 | 0.5
NCCCN(CCc1ccccc1)CC(=O)N(CCc1ccc(S(N)(=O)=O)cc1)Cc1ccc(F)cc1 | 14.9
N#CCCN(CCc1ccccc1)CC(=O)N(CCc1ccc(S(N)(=O)=O)cc1)Cc1ccc([N+](=O)[O-])cc1 | 1.5
NCCCN(CCc1ccccc1)CC(=O)N(CCc1ccccc1)CCc1ccc(S(N)(=O)=O)cc1 | 0.7
NS(=O)(=O)c1ccc(CCNCc2ccc(F)cc2)cc1 | 1.4
CCN(CC)CCC(=O)N(CCc1ccc(S(N)(=O)=O)cc1)Cc1ccccc1 | 20.7

species on record: Homo sapiens; test: Selectivity index, ratio of Ki for inhibition of human CA1 to Ki for inhibition of human CA4; in short: as §1

SMILES | Ratio Ki
CCCCCCN(CCCCCC)CC(=O)N(CCC(=O)O)CCc1ccc(S(N)(=O)=O)cc1 | 6.2
NCCCN(CCc1ccccc1)CC(=O)N(CCc1ccc(S(N)(=O)=O)cc1)Cc1ccc(F)cc1 | 1.2
N#CCCN(CCc1ccccc1)CC(=O)N(CCc1ccc(S(N)(=O)=O)cc1)Cc1ccc([N+](=O)[O-])cc1 | 0.2
NCCCN(CCc1ccccc1)CC(=O)N(CCc1ccccc1)CCc1ccc(S(N)(=O)=O)cc1 | 0.1
NS(=O)(=O)c1ccc(CCNCc2ccc(F)cc2)cc1 | 0.09
CCN(CC)CCC(=O)N(CCc1ccc(S(N)(=O)=O)cc1)Cc1ccccc1 | 0.04

molecular target: Carbonic anhydrase 1 (Homo sapiens, UniProt P00915); test: Inhibition of human CA1 preincubated for 15 mins by stopped-flow CO2 hydration kinetic assay based Cheng-Prusoff equation analysis
Sequence (P00915 whole entry): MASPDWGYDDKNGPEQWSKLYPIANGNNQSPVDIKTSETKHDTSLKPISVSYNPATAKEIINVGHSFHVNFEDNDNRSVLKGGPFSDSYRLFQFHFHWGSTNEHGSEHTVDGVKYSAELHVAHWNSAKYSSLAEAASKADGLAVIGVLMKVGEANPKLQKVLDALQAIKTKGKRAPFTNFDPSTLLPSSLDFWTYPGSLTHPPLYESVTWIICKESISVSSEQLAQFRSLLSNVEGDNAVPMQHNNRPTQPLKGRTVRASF

SMILES | Ki
CCCCCCN(CCCCCC)CC(=O)N(CCC(=O)O)CCc1ccc(S(N)(=O)=O)cc1 | 286 nM
NCCCN(CCc1ccccc1)CC(=O)N(CCc1ccc(S(N)(=O)=O)cc1)Cc1ccc(F)cc1 | 451 nM
N#CCCN(CCc1ccccc1)CC(=O)N(CCc1ccc(S(N)(=O)=O)cc1)Cc1ccc([N+](=O)[O-])cc1 | 408 nM
NCCCN(CCc1ccccc1)CC(=O)N(CCc1ccccc1)CCc1ccc(S(N)(=O)=O)cc1 | 242 nM
NS(=O)(=O)c1ccc(CCNCc2ccc(F)cc2)cc1 | 113 nM
CCN(CC)CCC(=O)N(CCc1ccc(S(N)(=O)=O)cc1)Cc1ccccc1 | 185 nM
